Test results published in ChEMBL document CHEMBL1255523, “Optimization of N-benzyl-benzoxazol-2-ones as receptor antagonists of macrophage migration inhibitory factor (MIF)” (Bioorg Med Chem Lett, 2010).
Calls of active or inactive are those of the source. The calls are words filed in the database; no cut-off is given here.

Tests used:
[1] = biological target: T1, Macrophage migration inhibitory factor (Homo sapiens, UniProt P14174); experiment: Inhibition of human recombinant MIF tautomerase
T1 sequence (P14174 whole entry): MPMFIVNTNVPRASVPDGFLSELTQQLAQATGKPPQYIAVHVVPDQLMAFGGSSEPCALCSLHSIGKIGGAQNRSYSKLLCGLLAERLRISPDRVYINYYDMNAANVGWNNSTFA

[2] = biological target: T2, MIF/CD74 (Macrophage migration inhibitory factor and HLA-DR antigens-associated invariant chain) (Homo sapiens) (UniProt P14174+P04233); experiment: Inhibition of human recombinant biotinylated MIF/CD74 interaction at up to 10 uM after 30 mins; assay type: protein assay
How it was run: (§1)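 Bound MIF was detected with streptavidin-alkaline phosphatase and p-nitrophenylphosphate substrate. Compounds were tested over 500- to 5000-fold concentration ranges.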

[3] = biological target: T3, Macrophage migration inhibitory factor (Homo sapiens) (UniProt P14174); experiment: Inhibition of human recombinant MIF tautomerase at up to 0.1 uM
T3 sequence (whole entry): T1 sequence (P14174 whole entry)

[4] = biological target: T4, MIF/CD74 (Macrophage migration inhibitory factor and HLA-DR antigens-associated invariant chain) (Homo sapiens, UniProt P04233+P14174); experiment: (§2) Inhibition of human recombinant biotinylated MIF/CD74 interaction after 30 mins; assay type: protein assay; how it was run: as §1
T4 sequence (P14174 whole entry): T1 sequence (P14174 whole entry)
T4 sequence (P04233 whole entry): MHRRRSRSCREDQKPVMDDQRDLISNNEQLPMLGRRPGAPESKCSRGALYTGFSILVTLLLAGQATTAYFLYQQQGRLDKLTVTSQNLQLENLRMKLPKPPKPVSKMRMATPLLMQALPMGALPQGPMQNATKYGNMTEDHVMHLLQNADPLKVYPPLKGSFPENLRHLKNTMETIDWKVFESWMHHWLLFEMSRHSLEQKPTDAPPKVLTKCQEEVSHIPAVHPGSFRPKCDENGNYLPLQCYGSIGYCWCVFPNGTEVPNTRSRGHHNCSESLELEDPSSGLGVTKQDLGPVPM

[5] = biological target: T5, MIF/CD74 (Macrophage migration inhibitory factor and HLA-DR antigens-associated invariant chain) (Homo sapiens, UniProt P14174+P04233); experiment: as §2; assay type: protein assay; how it was run: as §1
T5 sequence (P14174 whole entry): T1 sequence (P14174 whole entry)
T5 sequence (P04233 whole entry): T4 sequence (P04233 whole entry)

[6] = biological target: T3, Macrophage migration inhibitory factor (Homo sapiens); experiment: Inhibition of human recombinant MIF tautomerase at 30 uM by mass spectrometry analysis
[7] = biological target: T2, MIF/CD74 (Macrophage migration inhibitory factor and HLA-DR antigens-associated invariant chain) (Homo sapiens); experiment: Inhibition of human recombinant biotinylated MIF/CD74 interaction at 30 uM by mass spectrometry analysis; assay type: protein assay
[8] = biological target: T3, Macrophage migration inhibitory factor (Homo sapiens); experiment: Inhibition of MIF-dependent ERK1/2 phosphorylation in rheumatoid arthritis patient synovial fibroblasts assessed as phosphorylated ERK1/2 level at 300 nM after 30 mins
[9] = biological target: T3, Macrophage migration inhibitory factor (Homo sapiens); experiment: Inhibition of MIF-dependent ERK1/2 phosphorylation in rheumatoid arthritis patient synovial fibroblasts assessed as total ERK1/2 level at 300 nM after 30 mins

Row | Structure (SMILES) | inhibition [2] [%] | inhibition [3] [%] | other results
1 | COc1ccccc1Cn1c(=O)oc2ccc(O)cc21 | 27 |  | IC50 ([1]; read-out: IC50): 30 µM
2 | COc1cc(Cn2c(=O)oc3ccc(C)cc32)cc(OC)c1 | 11 | 17 | 
3 | COc1cccc(Cn2c(=O)oc3ccc(C)cc32)c1 | 42 |  | 
4 | O=c1oc2ccc(CO)cc2n1Cc1cccc(O)c1 |  |  | IC50 [1]: Not Active; IC50 [4]: 30 µM
5 | Cc1cc2oc(=O)n(Cc3cccc(O)c3)c2cc1C | 32 | 33 | 
6 | COc1cccc(Cn2c(=O)oc3ccc(OC)cc32)c1 |  | 41 | IC50 [4]: 200 µM
7 | O=c1oc2ccccc2n1Cc1ccccc1 | 18 |  | IC50 ([1]; read-out: IC50): 21 µM
8 | COc1ccc(Cn2c(=O)oc3ccc(C)cc32)cc1 |  |  | IC50 [1]: Not Active
9 | COc1ccc2oc(=O)n(Cc3cccc(O)c3)c2c1 |  | 10 | IC50 [4]: 0.08 µM
10 | O=c1oc2cc(F)ccc2n1Cc1cccc(O)c1 |  |  | IC50 [1]: Not Active; IC50 [5]: Not Active
11 | CCOc1ccccc1Cn1c(=O)oc2ccc(C)cc21 | 45 | 21 | 
12 | Ic1cc(-c2ccccc2)ncn1 |  |  | inhibition [6]: 90%; inhibition [7]: 50%
13 | COc1cccc(Cn2c(=O)oc3cc(C)ccc32)c1 | 24 | 16 | 
14 | Cc1ccc2c(c1)oc(=O)n2Cc1cccc(O)c1 | 10 |  | IC50 ([1]; read-out: IC50): 0.0075 µM
15 | Cc1ccc2oc(=O)n(Cc3ccc(O)cc3)c2c1 |  |  | IC50 [1]: Not Active
16 | O=c1oc2cc(O)ccc2n1Cc1ccccc1 | 22 | 28 | 
17 | COc1cccc(Cn2c(=O)oc3ccc(C)cc32)c1OC |  | 32 | IC50 [4]: 7 µM

Row | Structure (SMILES) | inhibition [2] [%] | inhibition [3] [%] | other results
18 | O=c1oc2ccc(O)cc2n1Cc1cccc(O)c1 | 36 | 25 | 
19 | CCc1ccc2oc(=O)n(Cc3cccc(O)c3)c2c1 | 19 |  | IC50 ([1]; read-out: IC50): 2.5 µM
20 | O=c1oc2ccc(O)cc2n1Cc1ccccc1 |  |  | IC50 [1]: Not Active
21 | CCc1ccc2oc(=O)n(Cc3cccc(OC)c3)c2c1 | 15 | 13 | 
22 | O=c1oc2ccc(F)cc2n1Cc1cccc(O)c1 | 18 | 32 | 
23 | COc1cccc(Cn2c(=O)oc3ccc(O)cc32)c1OC |  |  | IC50 ([1]; read-out: IC50): 2.1 µM; IC50 [4]: 300 µM
24 | COc1cccc(Cn2c(=O)oc3ccc(CO)cc32)c1 | 27 | 44 | 
25 | Cc1ccc2oc(=O)n(Cc3cccc(F)c3)c2c1 |  |  | IC50 [1]: Not Active
26 | CCOc1cccc(Cn2c(=O)oc3ccc(C)cc32)c1 | 30 | 20 | 
27 | Cc1ccc2c(c1)oc(=O)n2Cc1ccccc1 | 25 |  | 
28 | Cc1ccc2oc(=O)n(Cc3cccc(N)c3)c2c1 | 27 | 31 | 
29 | COc1cccc(Cn2c(=O)oc3cc(C)c(C)cc32)c1 |  | 25 | IC50 [4]: 0.115 µM
30 | Cc1ccc2oc(=O)n(Cc3cccc(O)c3)c2c1 | 40 |  | inhibition [6]: 50%; inhibition [7]: 50%; inhibition [8]: Active; inhibition [9]: Active
31 | COc1cccc(Cn2c(=O)oc3cc(F)ccc32)c1 | 15 | 35 | 
32 | COc1cc(O)cc(Cn2c(=O)oc3ccc(C)cc32)c1 | 22 | 12 | 
33 | COc1cccc(Cn2c(=O)oc3ccc(F)cc32)c1 |  |  | IC50 [1]: Not Active
34 | CCOc1cc(O)cc(Cn2c(=O)oc3ccc(C)cc32)c1 | 35 | 30 | 
